The IC50 is the point on the concentration scale where inhibition reaches its midpoint. In general, Emax refers to the size of the effect at its maximum, as opposed to the concentration needed.

Assay [1] relates to Mus musculus. The assay is described as follows: Antinociceptive activity against thermal nociception in po dosed CD1 mouse assessed as latency period to elicit jumping or hind paw licking at 1 mg/kg, po measured after 15 to 90 mins postdose by hot plate method in presence of 0.1 to 1 mg/kg, ip alpha-1-adrenergic receptor antagonist prazosin administered 15 mins before compound infusion. The format is functional. An outline of the steps: (§1)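 Male CD-1 mice given prazosin ip (0.1 or 1 mg/kg) 15 min before oral dosing at 1 mg/kg. Tail flick: radiant heat 3–4 cm from the tail tip, cut-off 15 s. Hot plate: 48.5 °C, cut-off 60 s. Baseline is the mean of three readings 15 min apart. Latency followed over time and expressed as %MPE.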

Assay [2] addresses T1, Alpha-1A adrenergic receptor (Rattus norvegicus, UniProt P43140).
T1 sequence (P43140 whole entry): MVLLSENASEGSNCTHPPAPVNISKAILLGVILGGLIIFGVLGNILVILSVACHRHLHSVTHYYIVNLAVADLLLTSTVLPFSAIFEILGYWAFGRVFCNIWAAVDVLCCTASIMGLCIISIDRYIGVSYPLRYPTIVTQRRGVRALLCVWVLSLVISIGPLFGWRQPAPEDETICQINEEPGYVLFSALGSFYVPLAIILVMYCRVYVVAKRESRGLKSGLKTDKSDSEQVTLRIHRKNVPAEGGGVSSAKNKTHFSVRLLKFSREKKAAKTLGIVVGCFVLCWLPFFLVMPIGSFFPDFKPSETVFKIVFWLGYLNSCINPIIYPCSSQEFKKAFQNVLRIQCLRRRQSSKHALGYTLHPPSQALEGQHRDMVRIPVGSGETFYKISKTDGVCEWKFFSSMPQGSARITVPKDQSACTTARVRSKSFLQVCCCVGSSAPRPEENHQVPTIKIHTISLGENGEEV
The assay is described as follows: Displacement of [3H]prazosin from adrenergic alpha1A receptor in Wistar rat submaxillary gland after 60 mins. The format is tissue-based.

The target of assay [3] is T2, Alpha-1B adrenergic receptor (Rattus norvegicus, UniProt P15823).
T2 sequence (P15823 whole entry): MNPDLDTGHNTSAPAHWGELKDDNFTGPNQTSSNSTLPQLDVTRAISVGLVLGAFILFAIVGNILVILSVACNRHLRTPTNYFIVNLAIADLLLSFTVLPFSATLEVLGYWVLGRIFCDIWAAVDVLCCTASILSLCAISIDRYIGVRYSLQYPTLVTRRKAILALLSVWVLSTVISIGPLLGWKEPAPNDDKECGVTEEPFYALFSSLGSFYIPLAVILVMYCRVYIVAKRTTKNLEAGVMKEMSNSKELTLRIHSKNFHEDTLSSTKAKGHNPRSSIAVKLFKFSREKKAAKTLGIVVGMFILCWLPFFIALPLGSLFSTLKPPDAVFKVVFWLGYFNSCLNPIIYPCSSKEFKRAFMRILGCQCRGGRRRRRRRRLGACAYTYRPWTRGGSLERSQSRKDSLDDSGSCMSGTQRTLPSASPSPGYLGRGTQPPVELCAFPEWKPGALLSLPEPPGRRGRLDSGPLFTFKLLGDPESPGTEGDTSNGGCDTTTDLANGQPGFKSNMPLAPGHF
The assay is described as follows: Displacement of [3H]prazosin from adrenergic Alpha-1B receptor in Wistar rat liver membrane after 60 mins. The format is cell membranes. In general terms: In a radioligand displacement assay an active substance lowers the binding of a labelled ligand.

For assay [4], the target named is T3, Alpha-1A adrenergic receptor (Rattus norvegicus) (UniProt P43140).
T3 sequence (whole entry): T1 sequence (P43140 whole entry)
The assay is described as follows: Inhibition of [3H]prazosin binding to adrenergic alpha1A receptor in Wistar rat submaxillary gland at 10 uM after 60 mins. An outline of the steps: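 Wistar rat submaxillary gland membranes with 0.25 nM [3H]-prazosin. Nonspecific binding defined by 10 μM phentolamine. Buffer 50 mM Tris-HCl pH 7.4, 0.5 mM EDTA. Incubated 60 min at 25 °C, then filtered and counted. Duplicate; 1% DMSO final.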

Assay [5] concerns Mus musculus. The assay can be described thus: Antinociceptive activity against radiant heat-induced nociception in icv dosed CD1 mouse assessed as increase in tail withdrawal latency measured after 15 to 120 mins postdose by tail flick test. The format is functional. An outline of the steps: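 Male CD-1 mice anesthetized with ketamine-xylazine (80 + 10 mg/kg ip). Dosed into the right lateral ventricle (+2 mm ML, −0.3 mm AP to bregma, 2 mm depth). Tail flick with radiant heat, cut-off 15 s. Latency read at 15–120 min as %MPE.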
(In general: In hot-plate and tail-flick tests a longer latency is read as antinociception.)

Assay [6] relates to Mus musculus. The assay can be described thus: Antinociceptive activity against radiant heat-induced nociception in po dosed CD1 mouse assessed as increase in tail withdrawal latency measured after 15 to 120 mins postdose by tail flick test in presence of 2 mg/kg, ip nicotinic receptor antagonist mecamylamine hydrochloride administered 30 mins before compound infusion. The format is functional. The procedure, abridged: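 Antagonist given ip 30 min before oral dosing (naloxone 1, mecamylamine 2, yohimbine 2, CGP 35348 50 mg/kg). Tail flick with radiant heat at the tail tip, cut-off 15 s; latencies at 15–120 min converted to %MPE. Peak-time quantal response (≥50% MPE); ED50 from at least four groups of six male CD-1 mice.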

In assay [7] the test system is Mus musculus. The assay is described as follows: Antinociceptive activity against thermal nociception in po dosed CD1 mouse assessed as increase in latency period to elicit jumping or hind paw licking measured after 15 to 90 mins postdose by hot plate method. The format is functional.
In assay [8] the test system is Mus musculus. The assay is described as follows: Antinociceptive activity against thermal nociception in po dosed CD1 mouse assessed as increase in latency period to elicit jumping or hind paw licking measured after 15 to 90 mins postdose by hot plate method in presence of 2 mg/kg, ip nicotinic receptor antagonist mecamylamine hydrochloride administered 30 mins before compound infusion. The format is functional. An outline of the steps:
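Antagonist given ip 30 min before oral dosing (naloxone 1, mecamylamine 2, yohimbine 2, CGP 35348 50 mg/kg). Hot plate at 48.5 ± 0.1 °C inside a cylinder, cut-off 60 s; latencies at 15–90 min as %MPE. Peak-time quantal response (≥50% MPE); ED50 from at least four groups of six male CD-1 mice.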

Assay [9] deals with Mus musculus. The assay can be described thus: Antinociceptive activity against radiant heat-induced nociception in CD1 mouse assessed as tail withdrawal latency at 1 mg/kg, po measured after 15 to 120 mins postdose by tail flick test. The format is functional. The procedure, abridged: (§2)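 Male CD-1 mice (25–30 g), dosed orally at 1 mg/kg. Tail flick: radiant heat focused 3–4 cm from the tail tip, cut-off 15 s at 15 V. Hot plate: 48.5 ± 0.1 °C, licking, paw jerk or jump, cut-off 60 s. Baseline is the mean of three readings 15 min apart. Latency followed to 120 min (tail) or 90 min (plate); data as %MPE.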

The test system of assay [10] is Mus musculus. The assay can be described thus: Antinociceptive activity against thermal nociception in po dosed CD1 mouse assessed as latency period to elicit jumping or hind paw licking at 1 mg/kg, po measured after 15 to 90 mins postdose by hot plate method. The format is functional. The procedure, abridged: as §2
For assay [11], the system named is Mus musculus. The assay is described as follows: Antinociceptive activity against radiant heat-induced nociception in CD1 mouse assessed as tail withdrawal latency at 1 mg/kg, po measured after 15 to 120 mins postdose by tail flick test in presence of 0.1 to 1 mg/kg, ip alpha-1-adrenergic receptor antagonist prazosin administered 15 mins before compound infusion. The format is functional. An outline of the steps: as §1

For assay [12], the target named is T4, Alpha-1B adrenergic receptor (Rattus norvegicus) (UniProt P15823).
T4 sequence (whole entry): T2 sequence (P15823 whole entry)
Particulars: Wistar, Liver, Membrane, 10 uM.

For `C=Cc1c(C)nn(CCCN2CCN(c3ccc(C)cc3)CC2)c(=O)c1N`, the Activity in the assay with Mus musculus [1] is 120 min; in the assay with Mus musculus [9], 30 min; with Mus musculus [10], 30 min; in the assay on Mus musculus [11], 120 min. For the same compound, the IC50 stood at 56 nM in [2] and 102 nM in [3]. The maximal effect (Emax) in assay [4] came out at 101%; in assay [12], 99%. For the same compound, the ED50 with Mus musculus [5] amounted to 3.5 µg; in the assay with Mus musculus [6], 2.3 mg/kg; in the assay on Mus musculus [7], 0.5 mg/kg; in the assay on Mus musculus [8], 0.7 mg/kg.

The values above are taken from ChEMBL document CHEMBL1154181 (J Med Chem, 2009).
